RAM inhibit – inhibitors of the yeast RAM network; S. cerevisiae dse1pr::URA3 reporter, 5-FOA growth OD615, 2 d; analog-sensitive cbk1-as2 kinase mutant strain; inhibition, % at 50 µM; 190,000 tested, 1.8% active;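 active = inhibition above a set limit, 3 SD over mean compound inhibition, cut at about 8.4% in these data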;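 also: inhibition rescues growth on 5-FOA so higher OD means more RAM inhibition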
ABCG2 inh – blocks JC-1 efflux by human ABCG2 transporter; Q9UNQ0; IgMXP3 cells, flow cytometry; inhibition, % at 6.6 µM; 190,000 tested, 0.1% active;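 active = inhibition above 80%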
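Incubation: cells with compound and JC-1, 10 min at 25 °C, rotating, no wash / Test system: IgMXP3 (ABCG2) plus far-red-tagged CCRF-Adr (ABCB1) cells / Compound dosing: one concentration, 6.6 µM final / Also added: JC-1 fluorescent substrate / Evaluation: efflux inhibition in percent versus controls / Detection: flow cytometry, 530 nm JC-1 signal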
ABCB1 inh – blocks JC-1 efflux by human ABCB1 transporter; P08183; CCRF-Adr cells, flow cytometry; inhibition, % at 6.6 µM; 190,000 tested, 0.067% active; AID 1326; in the data active = inhibition above about 40%;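 also: higher value means more JC-1 retained so stronger ABCB1 efflux block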
Lmaj promast – inhibitors of Leishmania major promastigote growth; 200,000 tested, 9% active; AID 1063; Leishmania major promastigotes, resazurin fluorescence viability; inhibition, % at 10 µM; in the data active = inhibition above about 50%;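 also: promastigotes grown with compound for 44 hours at 28 °C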
WT yeast gro inh – growth inhibition of WT yeast, mitochondrial fusion screen. inhibition, % at 10 µM. 190,000 tested, 2.1% active. mitochondrial fusion phenotypic screen, WT strain; in the data active = inhibition above about 58%; tested in S. cerevisiae
Of the large screens only hits and unclear results are named; the others gave an inactive call. This is a sample that favours compounds with a hit; in the whole collection about 12% have one here.

CC(NC(=O)Nc1ccccc1)C(c1ccccc1)N1CCOCC1 (stereo not drawn)	Lmaj promast 52
O=C(N/N=C/c1ccc(N2CCOCC2)cc1)C1CC1	none
CC(C)CNC(=O)CN(C1CCCCC1)S(=O)(=O)c1ccccc1	none
O=C(c1cccs1)N1N=C(c2ccc(O)cc2)CC1c1ccccc1 (stereo not drawn)	Lmaj promast 64.4
COc1ccc(-c2[nH]ncc2CN(CCO)CC23CC4CC(CC(C4)C2)C3)c(OC)c1	none
CCOC(=O)c1c(-c2ccccc2)csc1NC(=O)c1ccc(S(=O)(=O)N2CCOCC2)cc1	none
CC(C)CNC(=O)CC(=O)N/N=C/c1ccc(F)cc1	none
COc1ccc2nc(NCc3ccccc3)[nH]c2c1	none
COC(=O)c1ccc(/C=N/Nc2nc(N3CCCCC3)nc(N3CCCCC3)n2)cc1	Lmaj promast 78
CCCCOc1ccc(Br)cc1/C(C)=N/NC1=NCCN1	Lmaj promast 101
O=C(N/C=C/n1cnc2cc(C(F)(F)F)ccc21)c1ccccc1	none
COc1ccc(S(=O)(=O)N2CCCCC2)cc1NC(=O)c1ccc([N+](=O)[O-])o1	Lmaj promast 90.3
COc1cccc2[nH]c3c(N4CC(C)CC(C)C4)ncnc3c12 (stereo not drawn)	Lmaj promast 99.9
CCCCNC(=O)C(Sc1ccccc1)c1ccccc1 (stereo not drawn)	none
O=c1c2cn[nH]c2nc(SCc2ccccc2F)n1-c1ccc(Br)cc1	WT yeast gro inh 79.2
Cc1ncc(N=Nc2ccccc2Cl)c(-c2ccccc2)n1	none
Cc1nnc(NC(=O)c2cccc(NC(=O)C(C)C)c2)s1	none
O=C(Nc1nnc(-c2ccncc2)s1)Nc1ccccc1F	Lmaj promast 60
c1coc(-c2nn3c(-c4ccco4)nnc3s2)c1	none
COc1cc(/C=C/C(=O)O)cc(S(=O)(=O)NCCCC(=O)O)c1OC	none
CN(/N=C/c1ccc([N+](=O)[O-])o1)c1ccccc1	Lmaj promast 71
O=C(NC(Cc1c[nH]c2ccccc12)C(=O)O)c1cccs1 (stereo not drawn)	none
COc1ccc(S(=O)(=O)N2CCC(C(=O)N3CCCCC3)CC2)cc1OC	WT yeast gro inh 61
Cc1ccc(C2c3c(C)nn(-c4ccc([N+](=O)[O-])cc4)c3N=C3C(=O)Nc4ccccc4N32)cc1 (stereo not drawn)	RAM inhibit 9.9, Lmaj promast 98.6
CSCCC(NC(=O)c1ccc(Cl)cc1)C(=O)O (stereo not drawn)	none
CC1=NN(c2nc(-c3ccc(C)cc3)cs2)C(=O)C1N=Nc1cccc(C)c1 (stereo not drawn)	Lmaj promast 86
COc1cccc(NC(=S)N/N=C2\CC3CCC2(C)C3(C)C)c1 (stereo not drawn)	Lmaj promast 89, WT yeast gro inh 71
CCN(CC)CCNC(=O)c1c(O)c2cc(OC)c(OC)cc2[nH]c1=O	Lmaj promast 78.6
Cc1cccc(NC(=S)N(CCN(C)C)Cc2cccs2)c1	none
CCC(OCC(O)CN1CCN(CCN2C(=O)c3cccc4cccc(c34)C2=O)CC1)c1ccccc1 (stereo not drawn)	Lmaj promast 97.0
CCCOC(=O)c1cc(NC(=O)/C=C/c2ccccc2)ccc1O	none
Cc1cccc(NC(=O)c2sc3nc4c(c(-c5cccs5)c3c2N)CN(C)CC4)c1	Lmaj promast 55.6
CS(=O)(=O)N(Cc1ccccc1)c1ccc(C(=O)NCCSc2ccccn2)cc1	Lmaj promast 59.7 (no result: ABCB1 inh)
O=C(COc1ccc(Cl)cc1Cl)NCc1ccncc1	none
N#CC1=C(N)Oc2ccc3ccc(O)cc3c2C1c1ccsc1 (stereo not drawn)	none
CCc1[nH]nc2c1C(C1C=CCCC1)C(C#N)=C(N)O2 (stereo not drawn)	Lmaj promast 97.0
COc1ccc(/C=C2\N=C(SC)N(c3ccccc3OC)C2=O)cc1	RAM inhibit 8.4
Cc1occc1-c1nnc(-c2cc([N+](=O)[O-])cc([N+](=O)[O-])c2)o1	Lmaj promast 82
COc1ccc(NC(=S)N2CCNC(=O)C2CC(=O)Nc2ccc(C)cc2)cc1 (stereo not drawn)	none

Bioassay records (PubChem)
